Measured values as given in paper PMC9260854 (Biochemistry, 2022).
Substitutions are numbered along the chain they refer to. Like-named read-outs stand apart in the source and are kept apart here.

Tests used:
[1] = molecular target: T1, SULT2B1b S347D spin-labeled at residue 171 (Homo sapiens, UniProt O00204, C225S/C278S/C81S/S347D/T171C); assay: Initial-rate parameters, spin-labeled mutant 171; type: biochemical
T1 sequence (O00204 1-365 C81S/T171C/C225S/C278S/S347D): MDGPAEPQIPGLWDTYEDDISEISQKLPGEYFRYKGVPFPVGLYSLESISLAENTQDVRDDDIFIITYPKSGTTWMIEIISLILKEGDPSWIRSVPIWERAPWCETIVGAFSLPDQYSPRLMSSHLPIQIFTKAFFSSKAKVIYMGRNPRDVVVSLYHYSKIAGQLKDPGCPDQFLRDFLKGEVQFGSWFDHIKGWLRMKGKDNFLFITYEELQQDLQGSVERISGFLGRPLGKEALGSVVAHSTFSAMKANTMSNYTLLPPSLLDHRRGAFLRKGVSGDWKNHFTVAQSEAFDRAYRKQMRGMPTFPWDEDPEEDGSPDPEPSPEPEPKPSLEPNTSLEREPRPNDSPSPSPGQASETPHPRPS

[2] = molecular target: T2, SULT2B1b, S347D, W13A (Homo sapiens, UniProt O00204, S347D/W13A); assay: Initial-rate parameters, direct-contact mutant W13A
T2 sequence (O00204 1-365 W13A/S347D): T1 sequence (O00204 1-365 C81S/T171C/C225S/C278S/S347D) with W13A, S81C, C171T, S225C, S278C

[3] = molecular target: T3, SULT2B1b S347D (Homo sapiens, UniProt O00204, S347D); assay: Equilibrium binding via intrinsic fluorescence; conditions: for Kd: Kd Quc
T3 sequence (O00204 1-365 S347D): T1 sequence (O00204 1-365 C81S/T171C/C225S/C278S/S347D) with S81C, C171T, S225C, S278C
Method in brief: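 Intrinsic fluorescence titrations of purified His/GST/MBP-tag-cleaved enzyme, excitation 290 nm, in KPO4 (50 mM), pH 7.5, 25 ± 2 °C. […] Triplicate averaged data were fit to a single-site-per-monomer model.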

[4] = molecular target: T4, native non-tagged SULT2B1b (Homo sapiens, UniProt O00204); assay: Initial-rate 1-HP sulfonation inhibition, native; type: biochemical; conditions: native enzyme
T4 sequence (O00204 1-365): T1 sequence (O00204 1-365 C81S/T171C/C225S/C278S/S347D) with S81C, C171T, S225C, S278C, D347S

[5] = molecular target: T5, SULT2B1a (Homo sapiens, UniProt O00204); assay: Initial-rate 1-HP sulfonation inhibition; type: biochemical
T5 sequence (O00204 1-350 isoform O00204-2): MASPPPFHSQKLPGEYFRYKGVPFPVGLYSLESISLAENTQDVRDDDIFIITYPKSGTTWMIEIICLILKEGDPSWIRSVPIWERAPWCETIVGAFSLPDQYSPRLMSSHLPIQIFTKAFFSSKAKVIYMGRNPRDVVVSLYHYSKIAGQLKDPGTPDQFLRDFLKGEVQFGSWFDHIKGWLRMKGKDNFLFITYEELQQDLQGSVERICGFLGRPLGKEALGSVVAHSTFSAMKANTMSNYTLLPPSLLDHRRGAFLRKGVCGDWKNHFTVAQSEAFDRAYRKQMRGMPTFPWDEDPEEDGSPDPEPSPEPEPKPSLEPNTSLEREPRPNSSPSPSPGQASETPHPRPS

[6] = molecular target: T6, SULT2A1 (Homo sapiens, UniProt Q06520); assay: Initial-rate 1-HP sulfonation inhibition; type: biochemical
T6 sequence (Q06520 1-285): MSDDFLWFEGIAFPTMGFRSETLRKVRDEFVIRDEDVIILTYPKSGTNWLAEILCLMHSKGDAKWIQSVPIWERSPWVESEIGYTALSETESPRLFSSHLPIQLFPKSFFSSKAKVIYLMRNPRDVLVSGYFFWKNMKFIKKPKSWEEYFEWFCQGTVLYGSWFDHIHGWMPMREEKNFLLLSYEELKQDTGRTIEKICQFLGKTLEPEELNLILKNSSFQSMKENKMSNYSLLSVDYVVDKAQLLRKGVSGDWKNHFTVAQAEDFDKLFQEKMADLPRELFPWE

[7] = molecular target: T7, SULT2B1b S347D spin-labeled at residue 21 (Homo sapiens, UniProt O00204, C225S/C278S/C81S/S21C/S347D); assay: Initial-rate parameters, spin-labeled mutant 21; type: biochemical
T7 sequence (O00204 1-365 S21C/C81S/C225S/C278S/S347D): T1 sequence (O00204 1-365 C81S/T171C/C225S/C278S/S347D) with S21C, C171T

Molecule `O=c1c(O)c(-c2ccc(O)c(O)c2)oc2cc(O)cc(O)c12` [quercetin] has a Ki [1] of 350 nM, a Ki [2] of 7.5 µM and a Kd ([3]; enzyme form E (no PAP)) of 5300 nM. The Kd ([3]; enzyme form E•PAP (PAP 30 μM)) was 350 nM, the “increase of quercetin affinity” value ([3]; saturation with PAPS) was 15 fold and the “α WT (quercetin)” value [4] was 0.08 ± 0.01. The inhibition by quercetin ([5]; concentrations as high as 10 μM) was “does not detectably inhibit”, the inhibition by quercetin ([5]; up to 100 μM quercetin) was “No inhibition was detected” and the inhibition by quercetin [6] was “not inhibited”. The inhibition by quercetin ([6]; up to 100 μM quercetin) was “No inhibition was detected” and the Ki [7] was 330 nM.
